According to ChEMBL document CHEMBL4038302, “Fibroblast Activation Protein α Activated Tripeptide Bufadienolide Antitumor Prodrug with Reduced Cardiotoxicity” (J Med Chem, 2017):
Blank lines part the entries; values can stand above or below the compound they belong to. Calls of active or inactive are those of the source. The rule behind the calls is not given here.

Experiments:
[1] = system: [H][C@]12CC[C@@]3([H])[C@@]4(O)CC[C@H](c5ccc(=O)oc5)[C@@]4(C)C(=O)[C@@H](O)[C@]3([H])[C@@]1(C)CC[C@H](OC(=O)[C@H](Cc1c[nH]c3ccccc13)NC(=O)[C@@H]1CCCN1C(=O)CNC(=O)OCc1ccccc1)C2; assay: (§1) Prodrug activation assessed as recombinant human FAP-alpha mediated (S)-((3S,5R,8R,9S,10S,11S,13R,14S,17R)-11,14-dihydroxy-10,13-dimethyl-12-oxo-17-(2-oxo-2H-pyran-5-yl)hexadecahydro-1H-cyclopenta[a]phenanthren-3-yl) 2-amino-3-(1H-indol-3-yl)propanoate formation by measuring concentration of test compound gives half-maximal activity after 90 mins by UPLC-MS/MS analysis
Summary of the method: (§2)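 Prodrug at 0.625–40 μmol/L incubated with rhFAPα at 0.45 μg/mL and internal standard in 0.2 mL PBS, pH 7.4, at 37 °C for 90 min. Quenched with MeCN and spun at 18 000g for 15 min; product measured by UPLC-MS/MS. S50 and Vmax fitted with an allosteric sigmoidal model; CLint = Vmax/S50. Three independent experiments.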

[2] = system: [H][C@]12CC[C@@]3([H])[C@@]4(O)CC[C@H](c5ccc(=O)oc5)[C@@]4(C)C(=O)[C@@H](O)[C@]3([H])[C@@]1(C)CC[C@H](OC(=O)Cc1ccc(NC(=O)[C@@H]3CCCN3C(=O)CNC(=O)OCc3ccccc3)cc1)C2; assay: Prodrug activation assessed as recombinant human FAP-alpha mediated 5-((3S,5R,8R,9S,10S,11S,13R,14S,17R)-3-(2-(4-aminophenyl)acetyl)-11,14-dihydroxy-10,13-dimethyl-12-oxohexadecahydro-1H-cyclopenta[a]phenanthren-17-yl)-2H-pyran-2-one formation by measuring concentration of test compound gives half-maximal activity after 90 mins by UPLC-MS/MS analysis; summary of the method: as §2
[3] = system: [H][C@]12CC[C@@]3([H])[C@@]4(O)CC[C@H](c5ccc(=O)oc5)[C@@]4(C)C(=O)[C@@H](O)[C@]3([H])[C@@]1(C)CC[C@H](OC(=O)[C@@H](NC(=O)[C@@H]1CCCN1C(=O)CNC(=O)OCc1ccccc1)C(C)C)C2; assay: as §1, with “2-amino-3-methylbutanoate” for “2-amino-3-(1H-indol-3-yl)propanoate”; summary of the method: as §2
[4] = system: [H][C@]12CC[C@@]3([H])[C@@]4(O)CC[C@H](c5ccc(=O)oc5)[C@@]4(C)C(=O)[C@@H](O)[C@]3([H])[C@@]1(C)CC[C@H](OC(=O)[C@H](C)NC(=O)[C@@H]1CCCN1C(=O)CNC(=O)OCc1ccccc1)C2; assay: as §1, with “2-aminopropanoate” for “2-amino-3-(1H-indol-3-yl)propanoate”; summary of the method: as §2
[5] = Cytotoxicity in BMSC (unknown origin) assessed as cell viability at 1000 nmol/L after 72 hrs by MTT assay; assay type: cell-based; conditions: unidentified, 1 µM
[6] = system: MDA-MB-435; assay: Antiproliferative activity against wild type human MDA-MB-435 cells expressing FAP-alpha incubated for 48 hrs by MTT assay; assay type: functional, cell-based; conditions: MDA-MB-435, 48 h
Summary of the method: (§3)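 Cells grown in DMEM with 10% FBS and 1% penicillin-streptomycin at 37 °C, 5% CO2; 10% heat-inactivated FBS used during cytotoxicity testing to exclude serum FAP activity. Viability read by MTT; IC50 as mean ± SEM of at least three independent experiments. Transfected lines were made from MDA-MB-231 with human FAPα plasmid or empty pCMV6-Entry vector and checked by Western blot at 48 h.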

[7] = system: MDA-MB-231; assay: Antiproliferative activity against human MDA-MB-231 cells transfected with human FAP-alpha incubated for 48 hrs by MTT assay; assay type: functional, cell-based; conditions: MDA-MB-231, 48 h; summary of the method: as §3
[8] = system: MDA-MB-231; assay: Antiproliferative activity against FAP-alpha deficient human MDA-MB-231 cells incubated for 48 hrs by MTT assay; assay type: functional, cell-based; conditions: MDA-MB-231, 48 h; summary of the method: as §3
[9] = system: MCF7; assay: Antiproliferative activity against FAP-alpha deficient human MCF7 cells incubated for 48 hrs by MTT assay; assay type: functional, cell-based; conditions: MCF7, 48 h; summary of the method: as §3
[10] = system: MDA-MB-231; assay: Antiproliferative activity against human MDA-MB-231 cells transfected with pCMV6 incubated for 48 hrs by MTT assay; assay type: functional, cell-based; conditions: MDA-MB-231, 48 h; summary of the method: as §3
[11] = system: MDA-MB-231; assay: Antiproliferative activity against human MDA-MB-231 cells assessed as decrease in cell viability at 62.5 to 500 nmol/L after 72 hrs by MTT assay; assay type: functional, cell-based
[12] = biological target: T1, Prolyl endopeptidase FAP (Homo sapiens, UniProt Q12884); assay: as §1, with “2-aminopropanoate” for “2-amino-3-(1H-indol-3-yl)propanoate”, “[…]” for “concentration of test compound gives half-maximal activity”; conditions: 1.5 h; summary of the method: as §2
T1 sequence (Q12884 whole entry): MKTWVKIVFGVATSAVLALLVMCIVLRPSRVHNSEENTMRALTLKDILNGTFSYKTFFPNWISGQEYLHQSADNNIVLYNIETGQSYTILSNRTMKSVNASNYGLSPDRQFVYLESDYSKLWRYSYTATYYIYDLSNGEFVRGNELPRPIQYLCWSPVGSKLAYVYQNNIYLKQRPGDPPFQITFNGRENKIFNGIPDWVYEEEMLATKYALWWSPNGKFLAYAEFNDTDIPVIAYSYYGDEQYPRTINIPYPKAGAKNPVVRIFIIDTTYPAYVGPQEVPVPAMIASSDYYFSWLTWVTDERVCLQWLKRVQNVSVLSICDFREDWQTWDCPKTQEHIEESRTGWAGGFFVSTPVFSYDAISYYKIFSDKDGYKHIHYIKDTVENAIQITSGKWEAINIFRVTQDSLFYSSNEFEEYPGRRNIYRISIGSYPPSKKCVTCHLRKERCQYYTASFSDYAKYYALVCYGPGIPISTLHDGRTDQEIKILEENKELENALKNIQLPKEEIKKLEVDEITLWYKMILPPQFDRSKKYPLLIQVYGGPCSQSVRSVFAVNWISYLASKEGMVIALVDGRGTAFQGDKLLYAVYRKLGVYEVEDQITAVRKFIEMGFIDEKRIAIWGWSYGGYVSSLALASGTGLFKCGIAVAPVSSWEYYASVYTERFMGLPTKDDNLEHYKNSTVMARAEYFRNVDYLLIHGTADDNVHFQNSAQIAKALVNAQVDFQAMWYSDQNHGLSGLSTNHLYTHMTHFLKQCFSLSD

[13] = biological target: T1, Prolyl endopeptidase FAP; assay: Prodrug activation assessed as recombinant human FAP-alpha mediated (3S,5R,8R,9S,10S,11S,13R,14S,17R)-11,14-dihydroxy-10,13-dimethyl-12-oxo-17-(2-oxo-2H-pyran-5-yl)hexadecahydro-1H-cyclopenta[a]phenanthren-3-yl 4-aminobenzoate formation at 40 umol/L after 6 hrs by UPLC-MS/MS analysis; conditions: 40 µM
Summary of the method: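 Prodrug at 40 μmol/L incubated with rhFAPα at 0.45 μg/mL in 0.2 mL buffer at 37 °C for 6 h, with bufalin at 2 μmol/L as internal standard. Stopped with acetonitrile and spun at 18 000g for 15 min. Released active form measured by UPLC-MS/MS via peak-area ratio against a standard curve of 0.625–40 μmol/L.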

Compound: Prolyl endopeptidase FAP (Homo sapiens)
K0.5 [1]: 10.4 µM | Vmax [1]: 0.682 µmol/min/mg | K0.5 [2]: 3.68 µM | Vmax [2]: 0.026 µmol/min/mg | K0.5 [3]: 34.5 µM | Vmax [3]: 0.044 µmol/min/mg | K0.5 [4]: 21.3 µM | Vmax [4]: 0.494 µmol/min/mg

IC50 [6]: 10 nM | IC50 [7]: 7.19 nM | IC50 [8]: 4.81 nM | IC50 [9]: 1.06 nM | IC50 [10]: 5.19 nM
Compound: C[C@]12CC[C@H](OC(=O)[C@@H](N)Cc3c[nH]c4ccccc34)C[C@H]1CC[C@@H]1[C@@H]2[C@H](O)C(=O)[C@]2(C)[C@@H](c3ccc(=O)oc3)CC[C@]12O
Activity [5]: Non-Toxic | Activity [11]: Active

CL [12]: 23.24 mL/min/mg
Compound: C[C@H](NC(=O)[C@@H]1CCCN1C(=O)CNC(=O)OCc1ccccc1)C(=O)O[C@H]1CC[C@@]2(C)[C@H](CC[C@@H]3[C@@H]2[C@H](O)C(=O)[C@]2(C)[C@@H](c4ccc(=O)oc4)CC[C@]32O)C1

Drug metabolism [13]: Metabolite_Notdetected
Compound: C[C@]12CC[C@H](OC(=O)c3ccc(NC(=O)[C@@H]4CCCN4C(=O)CNC(=O)OCc4ccccc4)cc3)C[C@H]1CC[C@@H]1[C@@H]2[C@H](O)C(=O)[C@]2(C)[C@@H](c3ccc(=O)oc3)CC[C@]12O
